Source: ChEMBL document CHEMBL4706642, “Discovery of a Potent Dual Inhibitor of Acetylcholinesterase and Butyrylcholinesterase with Antioxidant Activity that Alleviates Alzheimer-like Pathology in Old APP/PS1 Mice” (J Med Chem, 2021)
Activity calls are given as the source filed them.

What was measured:
[1] = target: T1, Acetylcholinesterase (Homo sapiens, UniProt P22303); experiment: Inhibition of recombinant human AChE using acetylthiocholineiodide as substrate preincubated for 20 mins followed by substrate addition by Ellman's method
Procedure, shortened: (§1)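 Enzyme was 0.02 U/mL human recombinant AChE or human serum BChE. Non-enzymatic hydrolysis was corrected. IC50 came from a % inhibition vs log[I] regression. Selectivity = IC50 hBChE/IC50 hAChE. Mean ± SEM of ≥2 experiments, each in duplicate/triplicate.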

[2] = target: T2, Cholinesterase (Homo sapiens, UniProt P06276); experiment: Inhibition of human serum BChE using butyrylthiocholineiodide as substrate preincubated for 20 mins followed by substrate addition by Ellman's method; format: cell-free; procedure, shortened: as §1
[3] = Permeability of the compound in PBS/EtOH buffer (70:30) by PAMPA-BBB assay; format: ADME; details: read-out: permeability
Procedure, shortened: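 PAMPA-BBB permeability, reported as Pe in 10⁻⁶ cm s⁻¹, with CNS+ defined as Pe > 5.1. Mean ± SD of three experiments, each in triplicate.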

[4] = target: T2, Cholinesterase; experiment: Inhibition of human serum BChE using butyrylthiocholineiodide as substrate preincubated for 20 mins followed by substrate addition by Ellman's method relative to parent compound; format: cell-free
[5] = Drug distribution in wild type C57BL6 mouse brain at 2 mg/kg, ip thrice a week for 2 weeks observed after 4 hrs post last dose by HPLC/MS/MS analysis; format: ADME, organism-based; details: in vivo, 336 h
[6] = Drug concentration in wild type C57BL6 mouse brain at 2 mg/kg, ip thrice a week for 2 weeks observed after 4 hrs post last dose by HPLC/MS/MS analysis; details: brain
[7] = Drug concentration in wild type C57BL6 mouse plasma at 2 mg/kg, ip thrice a week for 2 weeks observed after 4 hrs post last dose by HPLC/MS/MS analysis; details: plasma
[8] = test system: Mus musculus; experiment: Cognitive enhancing effect in 11 months old APP/PS1 double mutant-transgenic mouse model assessed as increase in preference index for object at 2 mg/kg, ip administered thrice a week for 4 weeks by novel object recognition test; format: functional, organism-based
Procedure, shortened: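 Male APP/PS1 mice received 2 mg/kg i.p. in saline (or vehicle), three times per week for 4 weeks. Preference index = time exploring the relocated or novel object divided by total time exploring both objects. Mean ± SEM, n = 7 per group; one-way ANOVA with Bonferroni post hoc.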

[9] = test system: Mus musculus; experiment: Antialzheimer activity in 11 months old APP/PS1 double mutant-transgenic mouse model assessed as amyloid beta42 levels in hippocampus at 2 mg/kg, ip administered thrice a week for 4 weeks by ELISA (Rvb= 69.0 +/- 4.54 pg/ml); format: functional
Procedure, shortened: (§2)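 Male APP/PS1 mice received 2 mg/kg i.p. in saline (or vehicle), three times weekly for 4 weeks. After the behavioral tests, hippocampus was collected and Aβ40 and Aβ42 were measured with a specific ELISA kit. Mean ± SEM, n = 7 mice per group; one-way ANOVA with Bonferroni post hoc.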

[10] = test system: Mus musculus; experiment: Antialzheimer activity in 6 months young APP/PS1 double mutant-transgenic mouse model assessed as amyloid beta40 levels in hippocampus at 2 mg/kg, ip administered thrice a week for 4 weeks by ELISA; format: functional, organism-based; procedure, shortened: as §2
[11] = test system: Mus musculus; experiment: Antialzheimer activity in 6 months young APP/PS1 double mutant-transgenic mouse model assessed as amyloid beta42 levels in hippocampus at 2 mg/kg, ip administered thrice a week for 4 weeks by ELISA; format: functional, organism-based; procedure, shortened: as §2
[12] = test system: Mus musculus; experiment: Antialzheimer activity in 6 months young APP/PS1 double mutant-transgenic mouse model assessed as theta burst induced-long term potentiation in CA3 region of hippocampus at 2 mg/kg, ip administered thrice a week for 4 weeks by fluorescence microscopy based electrophysiology method (reference value: 134.1 +/- 13.1 %); format: functional
[13] = test system: Mus musculus; experiment: Antialzheimer activity in 11 months old APP/PS1 double mutant-transgenic mouse model assessed as time interval at which EPSP-evoked calcium-dependent vesicle release in CA3 region of hippocampus causing short-term plasticity at 2 mg/kg, ip administered thrice a week for 4 weeks measured at 10 ms interval by fluorescence microscopy based electrophysiology method (reference value: 2.05 +/- 0.2 ms); format: functional
Procedure, shortened: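 Paired-pulse facilitation in hippocampal slices from male APP/PS1 mice dosed i.p. with 2 mg/kg in saline (or vehicle), three times per week for 4 weeks. Two EPSPs were evoked at intervals of 10–200 ms, and the index is the R2/R1 fEPSP slope ratio. Mean ± SEM of 9 slices from 3 mice per group; two-way ANOVA with Bonferroni post hoc.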

[14] = test system: Mus musculus; experiment: Antialzheimer activity in 11 months old APP/PS1 double mutant-transgenic mouse model assessed as fiber volley amplitude in CA3 region of hippocampus at 2 mg/kg, ip administered thrice a week for 4 weeks followed by stimulation with 1 to 10 uA EPSP by fluorescence microscopy based electrophysiology method (reference value: 0.826 +/- 0.169 mV/ms); format: functional
Procedure, shortened: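 Hippocampal slices from male APP/PS1 mice given 2 mg/kg i.p. in saline (or saline alone), three times per week for 4 weeks. Input–output curves were built from evoked fEPSP slopes and fiber volley amplitudes, with values taken at the maximum current intensity. Mean ± SEM of 9 slices from 3 mice per group; two-way ANOVA with Bonferroni post hoc.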

[15] = test system: Mus musculus; experiment: Neuroprotective activity in 6 months young APP/PS1 double mutant-transgenic mouse model assessed as decrease in 4-hydroxy-2-nonenal levels in hippocampus at 2 mg/kg, ip administered thrice a week for 4 weeks by Hoechst staining based immunofluorescence analysis; format: functional, organism-based
Procedure, shortened: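 Hippocampal 4-hydroxy-2-nonenal was assessed by immunofluorescence with Hoechst counterstain in male APP/PS1 mice given 2 mg/kg i.p. in saline (or vehicle), three times weekly for 4 weeks. Mean ± SEM, n = 4 mice per group; one-way ANOVA with Bonferroni post hoc.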

[16] = test system: Mus musculus; experiment: Antiinflammatory activity in 11 months old APP/PS1 double mutant-transgenic mouse model assessed as reduction in GFAP level in hippocampus at 2 mg/kg, ip administered thrice a week for 4 weeks by Hoechst staining based immunofluorescence analysis; format: functional, organism-based
Procedure, shortened: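 Hippocampal GFAP immunofluorescence with Hoechst nuclear counterstain in male APP/PS1 mice after 2 mg/kg i.p. in saline (or vehicle), three times per week for 4 weeks. Mean ± SEM, n = 4 mice per group; one-way ANOVA with Bonferroni post hoc.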

[17] = test system: Mus musculus; experiment: Cognitive enhancing effect in 6 months young APP/PS1 double mutant-transgenic mouse model assessed as effect on number of times animal crossing central area in transparent cage at 2 mg/kg, ip administered thrice a week for 4 weeks by LOF test; format: functional, organism-based
Procedure, shortened: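 Open-field locomotor test in male APP/PS1 mice after 2 mg/kg i.p. in saline (or vehicle), three times per week for 4 weeks. Read-outs were time spent moving and number of crossings of the central area of a transparent cage. Mean ± SEM, n = 7 per group; one-way ANOVA with Bonferroni post hoc.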

[18] = target: Acetylcholinesterase (Electrophorus electricus, UniProt O42275); experiment: Displacement of propidium iodide from PAS-region of electric eel AChE assessed as dissociation constant by spectrofluorimetric analysis
Procedure, shortened: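 Back-titration fluorescence assay using electric eel AChE (type VI-S). Inhibitor was added in successive aliquots from a MeOH stock. Emission was read at 602 nm with excitation at 535 nm, after subtracting blanks. […] Three independent experiments.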

[19] = target: T1, Acetylcholinesterase; experiment: Mixed-type inhibition of recombinant human AChE assessed as inhibition constant using acetylthiocholine iodide as substrate by Cornish-Bowden plot analysis
Procedure, shortened: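 Kinetics on human recombinant AChE with acetylthiocholine at 0.113–0.566 mM and inhibitor at 0.17–1.36 nM. Lineweaver–Burk plots were fitted by weighted least squares. Ki was taken as the negative x-intercept of a replot of slopes vs [I]. K'i came from a plot of apparent 1/vmax vs [I]. Two independent experiments, each in triplicate.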

T1 sequence (P22303 whole entry): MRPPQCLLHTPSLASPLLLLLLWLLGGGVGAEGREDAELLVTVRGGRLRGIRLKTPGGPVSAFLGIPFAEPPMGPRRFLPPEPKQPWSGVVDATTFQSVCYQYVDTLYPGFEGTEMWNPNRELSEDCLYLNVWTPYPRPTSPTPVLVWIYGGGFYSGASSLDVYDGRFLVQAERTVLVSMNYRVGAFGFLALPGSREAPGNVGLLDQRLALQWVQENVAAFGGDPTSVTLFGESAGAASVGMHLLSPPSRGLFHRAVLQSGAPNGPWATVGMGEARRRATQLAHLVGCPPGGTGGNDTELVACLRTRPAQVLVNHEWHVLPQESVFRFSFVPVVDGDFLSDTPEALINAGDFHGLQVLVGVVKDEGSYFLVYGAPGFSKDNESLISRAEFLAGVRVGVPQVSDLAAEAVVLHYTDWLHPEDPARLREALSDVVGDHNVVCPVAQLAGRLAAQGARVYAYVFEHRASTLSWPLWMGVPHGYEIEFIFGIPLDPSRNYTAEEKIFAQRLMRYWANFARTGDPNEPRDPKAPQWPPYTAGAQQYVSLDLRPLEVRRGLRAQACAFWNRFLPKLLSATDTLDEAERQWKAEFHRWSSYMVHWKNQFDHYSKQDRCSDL
T2 sequence (P06276 whole entry): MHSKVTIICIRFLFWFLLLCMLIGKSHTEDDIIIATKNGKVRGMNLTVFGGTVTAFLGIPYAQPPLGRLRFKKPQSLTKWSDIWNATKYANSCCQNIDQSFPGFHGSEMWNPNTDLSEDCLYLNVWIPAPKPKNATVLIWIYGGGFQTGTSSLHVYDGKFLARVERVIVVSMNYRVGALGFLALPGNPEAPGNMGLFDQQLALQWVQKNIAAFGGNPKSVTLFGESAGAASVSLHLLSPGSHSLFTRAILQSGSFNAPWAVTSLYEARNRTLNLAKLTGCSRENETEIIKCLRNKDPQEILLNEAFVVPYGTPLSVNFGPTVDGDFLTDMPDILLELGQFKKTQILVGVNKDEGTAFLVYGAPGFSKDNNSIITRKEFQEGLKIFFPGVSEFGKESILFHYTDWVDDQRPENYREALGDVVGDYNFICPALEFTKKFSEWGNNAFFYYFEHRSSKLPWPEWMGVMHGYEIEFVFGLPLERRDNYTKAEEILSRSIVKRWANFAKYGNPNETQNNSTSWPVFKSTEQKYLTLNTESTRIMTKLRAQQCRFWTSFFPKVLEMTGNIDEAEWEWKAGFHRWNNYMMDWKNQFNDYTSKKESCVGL
Acetylcholinesterase (Electrophorus electricus, UniProt O42275), sequence (O42275 whole entry): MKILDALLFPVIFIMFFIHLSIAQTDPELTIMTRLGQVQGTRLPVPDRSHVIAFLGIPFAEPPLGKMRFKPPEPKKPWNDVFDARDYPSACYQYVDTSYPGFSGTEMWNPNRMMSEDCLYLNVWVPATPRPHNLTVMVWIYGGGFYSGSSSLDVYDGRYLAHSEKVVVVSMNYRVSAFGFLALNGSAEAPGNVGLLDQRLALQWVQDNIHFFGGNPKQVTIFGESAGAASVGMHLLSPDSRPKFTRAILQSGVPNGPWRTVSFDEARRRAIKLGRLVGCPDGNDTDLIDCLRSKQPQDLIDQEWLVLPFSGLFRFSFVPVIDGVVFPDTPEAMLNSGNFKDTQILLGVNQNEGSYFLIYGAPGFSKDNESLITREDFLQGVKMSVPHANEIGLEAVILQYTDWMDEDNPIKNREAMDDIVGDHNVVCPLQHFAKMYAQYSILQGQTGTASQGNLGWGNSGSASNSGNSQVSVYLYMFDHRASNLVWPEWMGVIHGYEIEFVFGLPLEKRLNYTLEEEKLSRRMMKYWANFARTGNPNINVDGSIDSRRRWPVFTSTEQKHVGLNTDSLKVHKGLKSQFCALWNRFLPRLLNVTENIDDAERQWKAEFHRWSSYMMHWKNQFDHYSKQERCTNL

Compound | IC50 [1] | IC50 [2] | Papp [3] | fold change (FC) [4] | Drug uptake [5] | concentration at 336 h [6] | concentration at 336 h [7] | Activity [8] | Activity [9] | Activity [10] | Activity [11] | Activity [12] | Time [13] | Activity [14] | Activity [15] | Activity [16] | Activity [17] | Kd [18] | Ki [19]
COc1cc(CNC(=O)Cc2cn(CCCCC3=CC4Cc5nc6cc(Cl)ccc6c(N)c5C(C3)C4)nn2)ccc1O (stereo not drawn) | 1.06 nM | 7.3 nM | 8.8 ×10⁻⁶ cm/s | 25 | Active | 18900 ng/g | 35600 ng/mL | Active | 62.6 pg/mL | inactive | inactive | 397.3% | 1.96 ms | 1.039 mV | inactive | Active | inactive | – | –
COc1cc(CNC(=O)CCCCCCNc2c3c(nc4cc(Cl)ccc24)CC2C=C(C)CC3C2)ccc1O (stereo not drawn) | 0.77 nM | 30.6 nM | 17.2 ×10⁻⁶ cm/s | – | Active | 1580 ng/g | < 3000 ng/mL | – | – | inactive | inactive | 275.6% | 2.32 ms | 0.808 mV | inactive | Active | inactive | 3.59 nM | 0.68 nM
